In ChEMBL document CHEMBL4765303, “Synthesis and evaluation of butein derivatives for in vitro and in vivo inflammatory response suppression in lymphedema” (Eur J Med Chem, 2020):
Converted amounts (≈) assume the structure as drawn. The source made the active and inactive calls. The calls are words filed in the database; no cut-off is given here.

Assays:
[1] = Inhibition of LPS stimulated TNF alpha production in Balb/c mouse peritoneal macrophages measured by ELISA plate reader method; assay type: functional; conditions: Macrophage
[2] = Inhibition of LPS stimulated TNF alpha production in Balb/c mouse peritoneal macrophages at 20 uM measured by ELISA plate reader method; assay type: functional; conditions: Macrophage
Outline: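 Thioglycollate-elicited peritoneal exudate cells from male Balb/c mice, adherent fraction after overnight plating at 37 °C. Cells stimulated with 100 ng/mL LPS for 24 h with compound at 20 µM. Supernatant TNF-α measured by ELISA. Mean ± SD, n = 3.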

[3] = tested on: Mus musculus; assay: Antiinflammatory activity in orally dosed surgical-induced lymphedema ICR mouse model assessed as reduction in PPARgamma expression administered 7 days before surgery and measured 7 days after surgery by Western blot analysis; assay type: functional, organism-based; conditions: time 14.0 day
[4] = Tmax in CD-1 mouse at 20 mg/kg, po measured upto 1440 mins by LC/MS/MS analysis; assay type: ADME, organism-based; conditions: in vivo
Outline: (§1)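 Male CD-1 mice, 5 weeks old, dosed once, either by tail vein at 1 mg/kg or orally at 20 mg/kg or 100 mg/kg. Plasma levels give Cmax, Tmax and AUC. Values are mean ± SD from three mice. A prodrug is quantified through its main metabolite, the parent compound (LOQ <1 ng/mL).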

[5] = Tmax in CD-1 mouse at 100 mg/kg, po measured upto 1440 mins by LC/MS/MS analysis; assay type: ADME, organism-based; conditions: in vivo; outline: as §1
[6] = tested on: Mus musculus; assay: Antiinflammatory activity in orally dosed surgical-induced lymphedema ICR mouse model assessed as reduction in dermal layer lymphedema tissue administered for 7 days before surgery and measured 7 days after surgery; assay type: functional, organism-based; conditions: time 14.0 day
Outline: (§2)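 Surgical lymphedema model in male ICR mice with oral pretreatment starting 7 days before surgery. Right hind-limb tissue taken 15–25 mm distal on day 7 post-surgery and H&E-stained to assess dermal tissue and neutrophils. Groups: normal, vehicle, treated.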

[7] = tested on: Mus musculus; assay: Antiinflammatory activity in orally dosed surgical-induced lymphedema ICR mouse model assessed as reduction in TNF-alpha mRNA expression administered 7 days before surgery and measured 7 days after surgery by RT-PCR analysis; assay type: functional, organism-based; conditions: time 14.0 day
[8] = tested on: Mus musculus; assay: Antiinflammatory activity in orally dosed surgical-induced lymphedema ICR mouse model assessed as reduction in PPARgamma expression administered 7 days before surgery and measured 7 days after surgery by immunofluorescence analysis; assay type: functional, organism-based; conditions: time 14.0 day
Outline: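 Surgical lymphedema in male ICR mice with oral pretreatment. Limb tissue harvested on day 7 post-surgery. Sections immunostained with anti-mouse PPARγ, Alexa Fluor 488 secondary and DAPI, then examined by fluorescence microscopy.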

[9] = Metabolic stability in rat liver microsomes assessed as percentage of compound remaining after 30 mins; assay type: ADME, Microsome; conditions: read-out: Stabilty
Outline: (§3)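 Phase I stability in liver microsomes from mouse, rat and human. Percent of compound remaining measured 30 min after reaction. Buspirone included as a control metabolized in Phase I.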

[10] = AUC (0 to infinity) in CD-1 mouse at 100 mg/kg, po measured upto 1440 mins by LC/MS/MS analysis; assay type: ADME, organism-based; set-up: route oral, dose 100 mg/kg, time <=1440; conditions: in vivo; outline: as §1
[11] = Oral bioavailability in CD-1 mouse at 20 mg/kg measured upto 1440 mins by LC/MS/MS analysis; assay type: ADME, organism-based; conditions: in vivo, 24 h
Outline: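 Male CD-1 mice (5 weeks) dosed orally at 20 mg/kg, with a 1 mg/kg tail-vein reference group. Bioavailability calculated as (AUCpo/AUCiv) × 100. Mean ± SD, three mice.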

[12] = Dissociation constant, pKa of compound; assay type: physicochemical
[13] = Tmax in CD-1 mouse at 1 mg/kg, iv measured upto 1440 mins by LC/MS/MS analysis; assay type: ADME, organism-based; conditions: in vivo; outline: as §1
[14] = AUC (0 to infinity) in CD-1 mouse at 20 mg/kg, po measured upto 1440 mins by LC/MS/MS analysis; assay type: ADME, organism-based; set-up: route oral, dose 20 mg/kg, time <=1440; conditions: in vivo, 24 h; outline: as §1
[15] = tested on: Mus musculus; assay: Antiinflammatory activity in orally dosed surgical-induced lymphedema ICR mouse model assessed as reduction in TNF-alpha expression administered 7 days before surgery and measured 7 days after surgery; conditions: time 14.0 day
[16] = tested on: Mus musculus; assay: Antiinflammatory activity in orally dosed surgical-induced lymphedema ICR mouse model assessed as reduction in neutrophil infiltration administered for 7 days before surgery and measured 7 days after surgery; assay type: functional, organism-based; conditions: time 14.0 day; outline: as §2
[17] = Cmax in CD-1 mouse at 1 mg/kg, iv measured upto 1440 mins by LC/MS/MS analysis; assay type: ADME, organism-based; set-up: route intravenous, dose 1 mg/kg, time <=1440; conditions: in vivo; outline: as §1
[18] = AUC (0 to infinity) in CD-1 mouse at 1 mg/kg, iv measured upto 1440 mins by LC/MS/MS analysis; assay type: ADME, organism-based; set-up: route intravenous, dose 1 mg/kg, time <=1440; conditions: in vivo, 24 h; outline: as §1
[19] = tested on: Mus musculus; assay: Antiinflammatory activity in orally dosed surgical-induced lymphedema ICR mouse model assessed as reduction in PPARgamma mRNA expression administered 7 days before surgery and measured 7 days after surgery by RT-PCR analysis; assay type: functional, organism-based; conditions: time 14.0 day
[20] = Kinetic solubility of compound in water; assay type: physicochemical; conditions: read-out: Kinetic_solubility
[21] = tested on: Mus musculus; assay: Antiinflammatory activity in orally dosed surgical-induced lymphedema ICR mouse model assessed as reduction in Fabp4 administered 7 days before surgery and measured 7 days after surgery by Western blot analysis; assay type: functional, organism-based; conditions: time 14.0 day
[22] = Cmax in CD-1 mouse at 100 mg/kg, po measured upto 1440 mins by LC/MS/MS analysis; assay type: ADME, organism-based; set-up: route oral, dose 100 mg/kg, time <=1440; conditions: in vivo; outline: as §1
[23] = Metabolic stability in mouse liver microsomes assessed as percentage of compound remaining after 30 mins; assay type: ADME, Microsome; conditions: read-out: Stabilty; outline: as §3
[24] = Metabolic stability in human liver microsomes assessed as percentage of compound remaining after 30 mins; assay type: ADME, Microsome; conditions: read-out: Stabilty; outline: as §3
[25] = Cmax in CD-1 mouse at 20 mg/kg, po measured upto 1440 mins by LC/MS/MS analysis; assay type: ADME, organism-based; set-up: route oral, dose 20 mg/kg, time <=1440; conditions: in vivo; outline: as §1
[26] = tested on: Mus musculus; assay: Antiinflammatory activity in orally dosed surgical-induced lymphedema ICR mouse model assessed as reduction in lymphedema volume administered for 7 days before surgery and measured 7 days after surgery relative to control; assay type: functional; conditions: time 14 day
Outline: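 Lymphedema induced in the right lower limb of anesthetized male ICR mice by removing the superficial inguinal, popliteal and deep inguinal lymph nodes and a femoral lymphatic vessel, with limited cautery. Oral dosing at 100 mg/kg/day started 7 days before surgery and continued every 2 days afterwards. Limb volume measured by caliper on day 7 by blinded observers and compared with vehicle.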

[27] = tested on: Mus musculus; assay: Antiinflammatory activity in orally dosed surgical-induced lymphedema ICR mouse model assessed as reduction in Fabp4 mRNA expression administered 7 days before surgery and measured 7 days after surgery by RT-PCR analysis; assay type: functional, organism-based; conditions: time 14.0 day

Cc1cc(O)ccc1C(=O)/C=C/c1ccc(O)c(O)c1
IC50 [1]: 48.4 µM | inhibition at 20 µM [2]: 41%

O=C(Oc1cc(O)ccc1C(=O)/C=C/c1ccc(O)c(O)c1)c1ccccc1
IC50 [1]: 14.6 µM | inhibition [3]: Active | Tmax [4]: 24 min | Tmax [5]: 24 min | inhibition [6]: Active | inhibition [7]: Active | inhibition [8]: Active | remaining at 0.5 h [9]: 7% | AUC ([10]; mouse, 24 h): 1224 ng·h/mL | F [11]: 4% | pKa [12]: 3.38 | Tmax [13]: 12 min | AUC [14]: 141 ng·h/mL | inhibition [15]: Active | inhibition [16]: Active | Cmax [17]: 110 ng/mL | AUC [18]: 163 ng·h/mL | inhibition [19]: Active | solubility kinetic [20]: 136 µg/mL (≈ 361 µM) | inhibition [21]: Active | Cmax [22]: 1600 ng/mL | inhibition at 20 µM [2]: 51% | remaining at 0.5 h [23]: 4% | remaining at 0.5 h [24]: 2% | Cmax [25]: 83 ng/mL | inhibition (INH) [26]: 70% | inhibition [27]: Active

O=C(/C=C/c1ccc(F)c(O)c1)c1ccc(O)cc1O
inhibition at 20 µM [2]: 22%

O=C1CC2(CCCC2)CC(=O)N1CCCCN1CCN(c2ncccn2)CC1 [BUSPIRONE]
remaining at 0.5 h [9]: 0.0928% | remaining at 0.5 h [23]: 0.0183% | remaining at 0.5 h [24]: 4.7%

O=C(Oc1cc(O)ccc1C(=O)/C=C/c1ccc(O)c(O)c1)c1ccc(Cl)cc1
IC50 [1]: 17.9 µM

O=C(/C=C/c1ccc(O)c(O)c1)c1ccc(O)cc1F
inhibition at 20 µM [2]: 32%

Cc1ccc(C(=O)Oc2cc(O)ccc2C(=O)/C=C/c2ccc(O)c(O)c2)cc1
IC50 [1]: 18.9 µM

O=C(/C=C/c1ccc(O)c(O)c1)c1ccc(O)cc1O [BUTEIN]
IC50 [1]: 43.3 µM | inhibition [3]: Active | Tmax [4]: 18 min | Tmax [5]: 18 min | inhibition [6]: Active | inhibition [7]: Active | inhibition [8]: Active | remaining at 0.5 h [9]: 18.1% | AUC(0-inf) ([10]; CD-1, mouse): 251 ng·h/mL | pKa [12]: 7.96 | Tmax [13]: 6 min | AUC [14]: 21 ng·h/mL | inhibition [15]: Active | inhibition [16]: Active | Cmax [17]: 41 ng/mL | AUC [18]: 6.7 ng·h/mL | inhibition [19]: Active | solubility kinetic [20]: 21 µg/mL (≈ 77.1 µM) | inhibition [21]: Active | Cmax [22]: 601 ng/mL | inhibition at 20 µM [2]: 20% | remaining at 0.5 h [23]: 9.93% | remaining at 0.5 h [24]: 61.6% | Cmax [25]: 43 ng/mL | inhibition (INH) [26]: 52% | inhibition [27]: Active

COc1ccc(C(=O)Oc2cc(O)ccc2C(=O)/C=C/c2ccc(O)c(O)c2)cc1
IC50 [1]: 20.8 µM

Cc1ccc(C(=O)/C=C/c2ccc(O)c(O)c2)cc1
IC50 [1]: 18.6 µM | inhibition at 20 µM [2]: 61%

CC(C)Oc1cc(O)ccc1C(=O)/C=C/c1ccc(O)c(O)c1
inhibition at 20 µM [2]: 64%

O=C(/C=C/c1ccc(O)c(O)c1)c1ccc(Cl)cc1
IC50 [1]: 17.3 µM | remaining at 0.5 h [9]: 21.1% | pKa [12]: 9.23 | solubility kinetic [20]: 28 µg/mL (≈ 102 µM) | inhibition at 20 µM [2]: 62% | remaining at 0.5 h [23]: 7.26% | remaining at 0.5 h [24]: 38% | inhibition (INH) [26]: 53%

CC(=O)Oc1ccc(C(=O)/C=C/c2ccc(OC(C)=O)c(OC(C)=O)c2)c(OC(C)=O)c1
IC50 [1]: 12.8 µM | inhibition at 20 µM [2]: 73%
